According to ChEMBL document CHEMBL3244350, “Antitumor and antiinflammatory agents: N-benzoyl-protected cyanomethyl esters of amino acids” (J Med Chem, 1979):
Active and inactive are the calls of the source. The calls are words filed in the database; no cut-off is given here.

Experiments:
[1] = system: Mus musculus; experiment: Antitumor activity against mouse EAC allografted in CF1 mouse assessed as ascrit fluid volume at 20 mg/kg, ip qd for 7 days (reference value: 6.63 +/- 1.24 mL); type: functional; conditions: route intraperitoneal
[2] = system: Mus musculus; experiment: Antitumor activity against mouse EAC allografted in CF1 mouse assessed as tumor growth inhibition at 20 mg/kg, ip qd for 7 days (reference value: 0%); type: functional; conditions: 168 h, route intraperitoneal
[3] = system: Mus musculus; experiment: Antitumor activity against mouse P388 cells allografted in DBA/2 mouse assessed as host survival on day 7 at 20 mg/kg, ip qd for 2 weeks; type: functional; conditions: route intraperitoneal
How it was run: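 P388 leukemia in male DBA/2 mice (20 g): 10⁶ cells implanted on day 0. Compounds were given ip at 20 (mg/kg)/day for 2 weeks. Survival was expressed as T/C by the NIH protocol; T/C > 120 counted as significant. 5-Fluorouracil was the internal standard.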

[4] = system: Mus musculus; experiment: Antitumor activity against mouse P388 cells allografted in DBA/2 mouse assessed as tumor growth inhibition at 20 mg/kg, ip qd for 2 weeks (reference value: 100%); type: functional; conditions: route intraperitoneal
How it was run: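 DBA/2 male mice (20 g) implanted with 10^6 P-388 cells on day 0, then dosed ip at 20 mg/kg/day for 2 weeks. T/C computed by the NIH protocol; T/C ≥120 counted as significant. 5-Fluorouracil served as internal standard.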

[5] = system: Mus musculus; experiment: Antiinflammatory activity in CF1 mouse assessed as increase in foot weight at 20 mg/kg, ip administered 3 hrs and 30 mins prior to carrageenan-challenge measured after 3 hrs (reference value: 97 +/- 10 mg); type: functional; conditions: route intraperitoneal
[6] = system: Mus musculus; experiment: Antiinflammatory activity in CF1 mouse assessed as inhibition of carrageenan-induced paw edema at 20 mg/kg, ip administered 3 hrs and 30 mins prior to carrageenan-challenge measured after 3 hrs (reference value: 0%); type: functional; conditions: route intraperitoneal
[7] = species: Mus musculus; experiment: Toxicity in CF1 mouse; type: organism-based; conditions: in vivo
[8] = system: Mus musculus; experiment: Antitumor activity against mouse EAC allografted in CF1 mouse assessed as host survival on day 7 at 20 mg/kg, ip qd for 7 days; type: functional, organism-based; set-up: dose 20 mg/kg
[9] = system: Mus musculus; experiment: Immunosuppressive activity in mouse splenic lymphocytes isolated from 25 mg/kg, ip on days 2,3 and 4 treated CF1 mouse assessed as reduction in sheep red blood cell antigen-induced plaque-forming response (reference value: 100%); set-up: scale not given: the % may be the effect or the level left; conditions: route intraperitoneal
[10] = system: Mus musculus; experiment: Antiinflammatory activity in CF1 mouse assessed as inhibition of carrageenan-induced paw edema at 10 mg/kg, ip administered 3 hrs and 30 mins prior to carrageenan-challenge measured after 3 hrs (reference value: 0%); type: functional; conditions: route intraperitoneal
[11] = system: Mus musculus; experiment: Antiinflammatory activity in CF1 mouse assessed as increase in foot weight at 10 mg/kg, ip administered 3 hrs and 30 mins prior to carrageenan-challenge measured after 3 hrs (reference value: 97 +/- 10 mg); type: functional; conditions: route intraperitoneal
[12] = system: Mus musculus; experiment: Immunosuppressive activity in mouse splenic lymphocytes isolated from 0.1 mg, ip on days 2,3 and 4 treated CF1 mouse assessed as reduction in sheep red blood cell antigen-induced plaque-forming response (reference value: 100%); set-up: scale not given: the % may be the effect or the level left
[13] = Acute toxicity in CF1 mouse; type: organism-based; conditions: in vivo
[14] = system: Mus musculus; experiment: Analgesic activity in CF1 mouse assessed as inhibition of acetic acid-induced writhing reflex measured for 10 mins at 20 mg/kg,ip administration 5 mins prior to test by […]; type: functional, organism-based; set-up: dose 20 mg/kg
[15] = system: Rattus norvegicus; experiment: Antipyretic activity in Sprague-Dawley rat assessed as decrease in yeast/mycobacterium butyricum-induced increase temperature at 2.5 mg/kg, ip; type: functional, organism-based; set-up: dose 2.5 mg/kg
[16] = system: Rattus norvegicus; experiment: Antipyretic activity in Sprague-Dawley rat assessed as decrease in yeast/mycobacterium butyricum-induced increase temperature at 5 mg/kg, ip; type: functional, organism-based; set-up: dose 5 mg/kg
[17] = system: Mus musculus; experiment: Analgesic activity in CF1 mouse assessed as inhibition of acetic acid-induced pain measured for 10 mins at 2.5 mg/kg,ip administration 5 mins prior to test by […]; type: functional, organism-based; set-up: dose 2.5 mg/kg
[18] = system: Mus musculus; experiment: Analgesic activity in CF1 mouse assessed as inhibition of acetic acid-induced pain measured for 10 mins at 5 mg/kg,ip administration 5 mins prior to test by […]; type: functional, organism-based; set-up: dose 5 mg/kg

Compound | Activity [1] | inhibition in vivo at 20 mg/kg [2] | Survival [3] | T/C [4] | Activity [5] | inhibition in vivo at 20 mg/kg [6] | Activity [7] | Activity [8] | Activity [9] | inhibition in vivo at 10 mg/kg [10] | Activity [11] | Activity [12] | LD50 [13] | inhibition [14] | Activity [15] | Activity [16] | Activity [17] | Activity [18]
N#CCOC(=O)[C@@H]1CCCN1C(=O)c1ccccc1 | 2.93 mL | 59.3% | 9 days | 93 | 67 mg | 39% | Non-toxic | – | – | – | – | – | – | – | – | – | – | –
N#CCOC(=O)C(Cc1ccccc1)NC(=O)OCc1ccccc1 (configuration not stated) | 0.4 mL | 86% | – | – | 54 mg | 38% | Non-toxic | Active | – | – | – | – | – | – | – | – | – | –
N#CCOC(=O)CNC(=O)OCc1ccccc1 | 2.2 mL | 29% | – | – | 48 mg | 45% | Non-toxic | Active | 58% | – | – | – | – | – | – | – | – | –
CCC(C)C(NC(=O)c1ccccc1)C(=O)OCC#N (configuration not stated) | 2.97 mL | 46.6% | 11.8 days | 122 | 89 mg | 18% | Non-toxic | – | – | – | – | – | – | – | – | – | – | –
CC(=O)N[C@@H](Cc1ccccc1)C(=O)OCC#N | 3.9 mL | 16% | – | – | 49 mg | 44% | Non-toxic | Active | – | – | – | – | – | – | – | – | – | –
O=c1[nH]cc(F)c(=O)[nH]1 [FLUOROURACIL] | – | – | 18 days | 186 | – | – | – | – | – | – | – | – | – | – | – | – | – | –
N#CCOC(=O)CCCCCNC(=O)OCc1ccccc1 | 1 mL | 54% | – | – | 63 mg | 28% | Non-toxic | Active | – | – | – | – | – | – | – | – | – | –
COc1ccc2c(c1)c(CC(=O)O)c(C)n2C(=O)c1ccc(Cl)cc1 [INDOMETHACIN] | – | – | 9.66 days | 100 | 97 mg | 0% | – | – | – | 74% | 23 mg | – | – | – | – | – | – | –
N#CCOC(=O)[C@H](Cc1ccccc1)NC(=O)c1ccccc1 | 1.8 mL | 47% | – | – | 43 mg | 51% | Non-toxic | – | – | – | – | – | – | – | – | – | – | –
N#CCOC(=O)[C@H](Cc1ccc(O)cc1)NC(=O)c1ccccc1 | 1.98 mL | 42.3% | 11.3 days | 113 | 75 mg | 41% | Non-toxic | – | – | – | – | – | – | – | – | – | – | –
CC(C)C[C@H](NC(=O)c1ccccc1)C(=O)OCC#N | 0.8 mL | 87.2% | 11.3 days | 117 | 77 mg | 29% | Non-toxic | – | – | – | – | – | – | – | – | – | – | –
Sc1ncnc2nc[nH]c12 [MERCAPTOPURINE ANHYDROUS] | 0.7 mL | 99.6% | – | – | – | – | – | Active | – | – | – | – | – | – | – | – | – | –
N[C@@H](Cc1ccc(N(CCCl)CCCl)cc1)C(=O)O [MELPHALAN] | – | – | – | – | – | – | – | – | 100% | – | – | 51% | – | – | – | – | – | –
N#CCOC(=O)CCCCCNC(=O)c1ccccc1 | 2.73 mL | 45.2% | 10.3 days | – | 65 mg | 40% | Non-toxic | Active | – | – | – | – | – | – | – | – | – | –
CC(NC(=O)c1ccccc1)C(=O)OCC#N (configuration not stated) | 2.91 mL | 43.3% | 9.7 days | 100 | 87 mg | 25% | Non-toxic | Active | – | – | – | – | – | – | – | – | – | –
N#CCOC(=O)CCNC(=O)c1ccccc1 | 4.96 mL | 11.6% | – | – | 75 mg | 31% | Non-toxic | – | – | – | – | – | – | – | – | – | – | –
Cc1ccc(S(=O)(=O)N[C@@H](Cc2ccccc2)C(=O)CCl)cc1 [TPCK] | 0.01 mL | 100% | – | – | 31 mg | 56% | – | – | – | – | – | – | 210 µmol/kg | – | – | – | – | –
CC(C)C(NC(=O)c1ccccc1)C(=O)OCC#N (configuration not stated) | 0.07 mL | 99.9% | 10.5 days | 109 | 82 mg | 24% | Non-toxic | – | – | – | – | – | – | – | – | – | – | –
N#CCOC(=O)CCCNC(=O)c1ccccc1 | 2.78 mL | 43.1% | 10 days | 104 | 68 mg | 37% | Non-toxic | – | – | – | – | – | – | – | – | – | – | –
Cc1ccc(S(=O)(=O)N[C@@H](Cc2ccccc2)C(=O)OCC#N)cc1 | 0.4 mL | 97% | 9.1 days | 94 | 69 mg | 21% | Non-toxic | – | – | – | – | – | – | – | – | – | – | –
N#CCOC(=O)CNC(=O)c1ccccc1 | 2.85 mL | 40.2% | 10.5 days | 109 | 55 mg | 50% | Non-toxic | Active | – | – | – | – | – | – | – | – | – | –
N#CCOC(=O)[C@H](Cc1ccccc1)NC(=O)OCc1ccccc1 | 0.2 mL | 99.9% | 6.6 days | 68 | 39 mg | 55% | Non-toxic | Active | 86% | – | – | – | – | Active | inactive | inactive | inactive | inactive
C[C@H](NC(=O)c1ccccc1)C(=O)OCC#N | 0.1 mL | 98.2% | 9.8 days | 101 | 56 mg | 49% | Non-toxic | Active | – | – | – | – | – | – | – | – | – | –
N#CCOC(=O)[C@H](Cc1ccccc1)NC(=O)[C@H](Cc1ccccc1)NC(=O)OCc1ccccc1 | 2.1 mL | 43% | – | – | 61 mg | 30% | Non-toxic | – | – | – | – | – | – | – | – | – | – | –
